Reference: ChEMBL document CHEMBL3271953, “Bridged aminotetralins. 4. Resolution of potent analgesics of the bridged aminotetralin type” (J Med Chem, 1976)
Active and inactive are the calls of the source.

Assays:
[1] = species on record: Rattus norvegicus; experiment: Ratio of morphine ED50 to compound ED50 for analgesic activity in Charles River rat by tail flick test; assay type: functional
[2] = test system: Rattus norvegicus; experiment: Analgesic activity in ip dosed Charles River rat by tail flick test; assay type: functional
Procedure, shortened: (§1)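 D'Amour-Smith rat tail-flick test. Compounds were given ip, im or po, and analgesic ED50 was derived. Doses are expressed as mg of base per kg and given as the hydrochloride or hydrobromide salt or as the free base. Some ED50s rest on two doses only.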

[3] = test system: Rattus norvegicus; experiment: Analgesic activity in po dosed Charles River rat by tail flick test; assay type: functional; procedure, shortened: as §1
[4] = test system: Rattus norvegicus; experiment: Analgesic activity in im dosed Charles River rat by tail flick test; assay type: functional; procedure, shortened: as §1
[5] = test system: Rattus norvegicus; experiment: Analgesic activity in Charles River rat at 20 mg/kg, po by tail flick test; assay type: functional, organism-based; design: dose 20 mg/kg
[6] = test system: Rhesus monkey; experiment: Analgesic activity in po dosed monkey assessed as increase in shock threshold; assay type: functional, organism-based; conditions: Macaca mulatta
[7] = test system: Rhesus monkey; experiment: Analgesic activity in monkey assessed as increase in shock threshold at 0.06 mg/kg, im; assay type: functional, organism-based; design: dose 0.06 mg/kg; conditions: Macaca mulatta
[8] = test system: Rhesus monkey; experiment: Narcotic antagonism activity in morphine-dependent rhesus monkey assessed as precipitation of withdrawal symptoms at 0.5 to 1 mg/kg, im; assay type: functional, organism-based; conditions: Macaca mulatta
[9] = test system: Rhesus monkey; experiment: Narcotic antagonism activity in morphine-dependent rhesus monkey assessed as precipitation of withdrawal symptoms at 1 mg/kg, im measured for 10 hrs; assay type: functional, organism-based; design: dose 1 mg/kg; conditions: Macaca mulatta
[10] = Acute toxicity in po dosed rat; assay type: organism-based; conditions: in vivo
Procedure, shortened: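 Acute toxicity in rats after oral dosing, expressed as an LD50 in mg/kg.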

[11] = test system: Rattus norvegicus; experiment: Ratio of morphine ED50 to compound ED50 for analgesic activity in po dosed Charles River rat by tail flick test; assay type: functional
[12] = Rattus norvegicus, Charles River, Tail, ip, read-out: ED50
[13] = Rattus norvegicus, Charles River, Tail, po, read-out: ED50
[14] = Rattus norvegicus, Charles River, Tail, im, read-out: ED50

With CC[C@@]12CCCCCC(Cc3ccc(O)cc31)[C@@H]2N (stereo in doubt; (-)-2) the “Ratio ED50” value [1] was “<=15”, the ED50 [2] was 0.5 mg/kg and the ED50 [3] was 3.5 mg/kg. It also gave an ED50 [4] of 0.1 mg/kg.
Compound Br.C[C@@]12CCCCCC(Cc3ccc(O)cc31)[C@@H]2N (mixture of isomers) has an ED50 [2] of 1.11 mg/kg, an ED50 [3] of 10 mg/kg and an ED50 [4] of 0.45 mg/kg.
Work on CN1CC[C@]23c4c5ccc(O)c4O[C@H]2[C@@H](O)C=C[C@H]3[C@H]1C5 [MORPHINE] yielded an ED50 [2, 12] of 4.43 mg/kg, an ED50 [3, 13] of 15.9 mg/kg and an ED50 [4, 14] of 1.57 mg/kg.
For CC[C@@]12CC/C=C\CC(Cc3ccc(O)cc31)[C@@H]2N.Cl (mixture of isomers), the ED50 [2] was 1.75 mg/kg.
With CC[C@@]12CCCCCC(Cc3ccc(O)cc31)[C@@H]2N (stereo in doubt; (+)-2) the ED50 [2] was 7.5 mg/kg, the ED50 [3] was 80 mg/kg and the ED50 [4] was 2 mg/kg.
CC[C@@]12CC/C=C\CC(Cc3ccc(O)cc31)[C@@H]2N.Cl (stereo in doubt; (-)-4) showed an ED50 [2] of 9 mg/kg and an ED50 [4] of 4 mg/kg.
CC[C@@]12CCCCCC(Cc3ccc(O)cc31)[C@@H]2N (mixture of isomers) showed an ED50 [2] of 3.7 mg/kg, an ED50 [3] of 10 mg/kg and an ED50 [4] of 0.25 mg/kg.
CC[C@@]12CCCCCC(Cc3ccc(OC)cc31)[C@@H]2N.Cl (stereo in doubt; (+)-1) showed an ED50 [2] of 10 mg/kg, an ED50 [3] of 30 mg/kg and an ED50 [4] of 10 mg/kg.
For CC[C@@]12CCCCCC(Cc3ccc(OC)cc31)[C@@H]2N (mixture of isomers), the Activity [5] was “Active”.
For CC[C@@]12CCCCCC(Cc3ccc(OC)cc31)[C@@H]2N.Cl (stereo in doubt; (-)-1), the ED50 [2] was 3.3 mg/kg, the ED50 [3] was 7.5 mg/kg and the ED50 [4] was 3.5 mg/kg.
For CC[C@@]12CC/C=C\CC(Cc3ccc(O)cc31)[C@@H]2N.Cl (stereo in doubt; (+)-4), the “Ratio ED50” value [1] was “<=15”, the ED50 [2] was 0.8 mg/kg and the ED50 [3, 13] was 5 mg/kg. For the same compound, the ED50 [4] was 0.195 mg/kg.
Compound COc1ccc2c(c1)[C@@]1(C)CCCCCC(C2)[C@@H]1N.Cl (stereo in doubt; (-)-5) has an ED50 [2] of 2 mg/kg, an ED50 [3, 13] of 3.5 mg/kg and an ED50 [4, 14] of 4.5 mg/kg.
For COc1ccc2c(c1)[C@@]1(C)CCCCCC(C2)[C@@H]1N.Cl (mixture of isomers), the ED50 [2] was 4.88 mg/kg.
CC[C@@]12CC/C=C\CC(Cc3ccc(OC)cc31)[C@@H]2N.Cl (stereo in doubt; (+)-3) showed an ED50 [2, 12] of 3.75 mg/kg and an ED50 [4, 14] of 12.5 mg/kg.
For COc1ccc2c(c1)[C@@]1(C)CCCCCC(C2)[C@@H]1N.Cl (stereo in doubt; (+)-5), the ED50 [2] was greater than 25 mg/kg.
For C[C@@]12CCCCCC(Cc3ccc(O)cc31)[C@@H]2N (stereo in doubt; (-)-6), the Activity [6] was “Dose-dependent effect”, the Activity [7] was “Active” and the Activity [8] was “Active”. The Activity [9] was “Active”.
In the case of CC[C@@]12CC/C=C\CC(Cc3ccc(OC)cc31)[C@@H]2N.Cl (mixture of isomers), the ED50 [2] is reported as 4.2 mg/kg.
CC[C@@]12CCCCCC(Cc3ccc(OC)cc31)[C@@H]2N.Cl (mixture of isomers) showed an ED50 [2] of 3.5 mg/kg and an ED50 [4] of 12 mg/kg.
For Br.C[C@@]12CCCCCC(Cc3ccc(O)cc31)[C@@H]2N (stereo in doubt; (-)-6), the “Ratio ED50” value [1] was “<=15”, the ED50 [2] was 0.53 mg/kg and the LD50 [10] was 200 mg/kg. The ED50 [3] was 2.05 mg/kg, the ED50 [4] was 0.12 mg/kg and the “Ratio ED50” value [11] was 8.
With Br.C[C@@]12CCCCCC(Cc3ccc(O)cc31)[C@@H]2N (stereo in doubt; (+)-6) the ED50 [2] was greater than 100 mg/kg and the ED50 [4] was 95 mg/kg.
For C[C@@]12CCCCCC(Cc3ccc(OC(=O)C4CC4)cc31)[C@@H]2N.Cl, the ED50 [2, 12] was 1.5 mg/kg and the ED50 [4, 14] was 0.45 mg/kg.
For CC[C@@]12CC/C=C\CC(Cc3ccc(OC)cc31)[C@@H]2N.Cl (stereo in doubt; (-)-3), the ED50 [2] was greater than 6.25 mg/kg.
